PPC-1+TRAIL kill: compounds killing PPC-1 cancer cells with TRAIL present, primary screen, TRAIL potentiator project, ATPLite luminescence, uHTS | PPC-1 cells + TRAIL, ATPLite viability luminescence | cell killing (% activity), % at 4 µM or 5 µM | hit rate 0.41% among 220,000 | AID 1443, 2008;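 active = cell killing above 50% in the first pass at 4 µM, then a duplicate retest at 5 µM averaging 50% or more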;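 also: plate controls were cells with TRAIL plus DMSO for no effect and medium-only wells lacking cells for full effect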
FLuc act counter: FLuc activators, initial screening, artefact control for FLuc-dependent activation tests, biochemical, ATPlite luminescence | activation factor at 10 µM | AID 1027, 2008 | 200,000 tested, under 10 active | ATPlite luciferase biochemical, 10 min; 0 = ATP-free wells, 1 = DMSO control | Luciferin 4-monooxygenase (Photinus pyralis), P08659;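 active = luciferase activation factor, scaled between plate controls, of at least 2 with compound at 10 µM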
Target sequence (P08659 whole entry, looked up): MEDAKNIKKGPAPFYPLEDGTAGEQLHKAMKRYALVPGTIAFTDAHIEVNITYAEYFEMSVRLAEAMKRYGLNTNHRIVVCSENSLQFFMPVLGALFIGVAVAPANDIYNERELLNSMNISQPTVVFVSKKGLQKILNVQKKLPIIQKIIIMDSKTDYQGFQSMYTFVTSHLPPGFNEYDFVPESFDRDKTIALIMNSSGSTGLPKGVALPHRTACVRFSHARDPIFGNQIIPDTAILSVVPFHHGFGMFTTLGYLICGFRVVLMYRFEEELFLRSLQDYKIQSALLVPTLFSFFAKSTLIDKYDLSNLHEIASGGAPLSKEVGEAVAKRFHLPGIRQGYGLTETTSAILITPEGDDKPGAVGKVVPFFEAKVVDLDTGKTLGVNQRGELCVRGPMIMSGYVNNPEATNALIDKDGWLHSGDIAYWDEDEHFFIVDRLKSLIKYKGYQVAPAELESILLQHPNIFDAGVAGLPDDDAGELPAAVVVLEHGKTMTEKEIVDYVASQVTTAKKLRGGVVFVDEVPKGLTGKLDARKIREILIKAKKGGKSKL
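Assay system: Luciferase/luciferin detection reagent, cell-free biochemical luciferase assay / Also added: ATP substrate / Schedule: 10 min at ambient temperature / Measured by: luminescence measurement of luciferase light output / Benchmarks: low control with PBS replacing ATP, high control enzyme plus ATP without compound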
C8 TRAIL sens: viability loss with TRAIL in NB7+C8 cells, primary screen, TRAIL sensitizer project, cell-based, ATPlite luminescence; inhibition (viability loss, TRAIL sensitization), % at 10 µM; hit rate 1% among 360,000; AID 624354, 2012;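 active = compounds causing at least 50% loss of cell viability in the single-dose screen, relative to plate controls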
FLuc inhib CS: firefly luciferase enzyme inhibitors, primary screen, artefact control for luciferase-based inhibitor screens, biochemical, luminescence, ATPLite | Luciferin 4-monooxygenase (Photinus pyralis), P08659 | 10 min | inhibition, % at 10 µM | hit rate 1.5% among 200,000;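 active = inhibition above about 50% when tested at 10 µM, limit read from the data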
* hit, by the source's call. Most compounds without a hit are left out; they make up all but 1.6% or so of the library.

How did Clc1ccc(Nc2ncnc3c2cnn3-c2ccccc2)cc1 do in these assays?
PPC-1+TRAIL kill: 16; FLuc act counter: 1; C8 TRAIL sens: 27; FLuc inhib CS: -4

Results for NC(=O)NCc1cccs1 ?
PPC-1+TRAIL kill: -8; FLuc act counter: 1.1; C8 TRAIL sens: -2; FLuc inhib CS: -5

How did O=C(CCl)N1c2ccccc2SCC1c1ccccc1 (configuration not stated) do in these assays?
C8 TRAIL sens: 83*

Results for Cc1ccc(OCC(=O)NC(=S)Nc2ccccn2)c(Br)c1 ?
C8 TRAIL sens: 84*

What do the screens show for `COc1cccc(C(=O)O/N=C2\CCS(=O)(=O)c3sccc32)c1`?
PPC-1+TRAIL kill: 1; FLuc act counter: 0.4; C8 TRAIL sens: 5; FLuc inhib CS: 60*

How did Cc1nc2cc(NC(=O)c3ccco3)ccc2n1C do in these assays?
C8 TRAIL sens: 51*

What do the screens show for `CCc1ccc(C(=O)COC(=O)[C@@H](NC(N)=O)[C@@H](C)CC)cc1`?
PPC-1+TRAIL kill: 17; FLuc act counter: 0.1; C8 TRAIL sens: 40; FLuc inhib CS: 89*

What do the screens show for `CC[C@@]1(O)C(=O)OCc2c1cc1n(c2=O)Cc2cc3c(CN(C)C)c(O)ccc3nc2-1`?
C8 TRAIL sens: 34

How did CC(=O)C(Cc1ccccc1)NC(=O)COc1ccc2c(c1)OCO2 (configuration not stated) do in these assays?
C8 TRAIL sens: 0

Results for N/C(=N\OC(=O)COc1ccc(Br)cc1Cl)c1ccccn1 ?
PPC-1+TRAIL kill: 38; FLuc act counter: 0.6; C8 TRAIL sens: 66*; FLuc inhib CS: 39

How did Cc1csc(NC(=O)c2cncc(Br)c2)n1 do in these assays?
PPC-1+TRAIL kill: 22; FLuc act counter: 0.5; C8 TRAIL sens: 18; FLuc inhib CS: 50*

How did Cc1ccc(C)c(-c2nc3cc(N)ccc3o2)c1 do in these assays?
PPC-1+TRAIL kill: -10; FLuc act counter: 1; C8 TRAIL sens: 2; FLuc inhib CS: 4

What do the screens show for `CC1=NN(c2ccccc2)C(=O)/C1=C\c1cc(C)n(-c2ccccc2)c1C`?
PPC-1+TRAIL kill: 12; FLuc act counter: 0.4; C8 TRAIL sens: 25; FLuc inhib CS: 63*

How did CC(C)C[C@@H](CN1CCC[C@H]1CN1C(=O)C(=O)NC[C@@H]1Cc1ccc(O)cc1)N1C[C@H](Cc2ccc(O)cc2)N(CC2CCCCCC2)C(=O)C1=O do in these assays?
C8 TRAIL sens: -1

How did O=c1[nH]c(/C=C/c2cccc3ccccc23)nc2ccccc12 do in these assays?
PPC-1+TRAIL kill: -4; FLuc act counter: 1; C8 TRAIL sens: -2; FLuc inhib CS: -2

Results for CC(=S)/C=C1\Sc2ccccc2N1C ?
PPC-1+TRAIL kill: 12; FLuc act counter: 1.1; C8 TRAIL sens: -7; FLuc inhib CS: -6

How did O=C(NCCCO)C(=O)NCc1ccccn1 do in these assays?
PPC-1+TRAIL kill: 13; FLuc act counter: 1; C8 TRAIL sens: 5; FLuc inhib CS: -3

What do the screens show for `O=C(OCCCc1cc2ccccc2c(=O)o1)c1ccc2c(c1)OCO2`?
C8 TRAIL sens: -5

Results for CS(=O)(=O)c1sc(C#N)c2c1C(=O)CC(c1ccccc1)C2 (configuration not stated) ?
PPC-1+TRAIL kill: 4; C8 TRAIL sens: 73*

How did O=C(COC(=O)c1ccccc1C(=O)c1ccc(Cl)c([N+](=O)[O-])c1)NC1CCCCCC1 do in these assays?
PPC-1+TRAIL kill: 16; FLuc act counter: 1; C8 TRAIL sens: 94*; FLuc inhib CS: 3

What do the screens show for `CCCCC1C(=O)N(c2ccccc2)N(c2ccc(O)cc2)C1=O` (configuration not stated)?
C8 TRAIL sens: 57*

Results for COc1ccc(C(CC(=O)O)NS(=O)(=O)c2ccc3c(c2)N(C(C)=O)CC(C)O3)cc1 (configuration not stated) ?
C8 TRAIL sens: -29

What do the screens show for `COc1ccccc1/C=C1\Cc2ccccc2C1=O`?
PPC-1+TRAIL kill: 11; C8 TRAIL sens: 5

Results for CCC(C)Nc1ccc(NC(C)CC)cc1 (configuration not stated) ?
C8 TRAIL sens: 77*

Results for COc1ccc(-n2nc(C(=O)NCC(=O)N3CCN(c4ccccn4)CC3)c3ccccc3c2=O)cc1 ?
PPC-1+TRAIL kill: 44; FLuc act counter: 0.3; C8 TRAIL sens: 29; FLuc inhib CS: 68*

What do the screens show for `Clc1nc2ccccc2cc1/C=N/Nc1nc2ccccc2[nH]1`?
PPC-1+TRAIL kill: 37; FLuc act counter: 0.1; C8 TRAIL sens: 83*; FLuc inhib CS: 88*
